From ChEMBL document CHEMBL2021923, “Synthesis and antikinetoplastid activities of 3-substituted quinolinones derivatives” (Eur J Med Chem, 2012)

Experiments:
[1] = system: Leishmania donovani; experiment: Antikinetoplastid activity against Leishmania donovani MHOM/ET/67/HU3 promastigotes after 3 days incubation at 27 degC under dark condition and 5% CO2 atmosphere by MTT assay; format: functional, organism-based; conditions: MHOM/ET/67/HU3, 72 h
[2] = system: Trypanosoma brucei brucei; experiment: Antikinetoplastid activity against Trypanosoma brucei brucei CMP by drug incubation infectivity test; format: functional; conditions: read-out: MEC
[3] = Cytotoxicity against mouse RAW264.7 cells assessed as cell survival at 100 uM after 24 hrs incubation by trypan blue exclusion method; format: cell-based; conditions: read-out: Survival
Procedure, shortened: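 RAW 264.7 mouse macrophages grown in DMEM with 10% heat-inactivated FBS, seeded at 5 × 10^4 cells/well, and held 24 h at 37 °C in 5% CO2. Medium was then replaced with fresh DMEM containing compound, followed by a further 24 h incubation. Cells were scraped off, stained with trypan blue and counted live on a hemocytometer. Viability is given as % of untreated cells (100%).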

[4] = system: Leishmania donovani; experiment: Antikinetoplastid activity against Leishmania donovani MHOM/ET/67/HU3 amastigotes after 3 days incubation at 37 degC under dark condition and 5% CO2 atmosphere by SYBR green I dye based assay; format: functional, organism-based; conditions: MHOM/ET/67/HU3, 72 h
Procedure, shortened: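 Axenic amastigotes were obtained by diluting log-phase LV9 promastigotes into amastigote medium (M-199 with KCl, glucose, glutamine, trypticase peptone, haemin, 20% FBS; pH 5.5) and grown at 37 °C in 5% CO2. Parasites were exposed to the compounds for 72 h, then lysed. Growth was read by SYBR Green I DNA fluorescence against a parasite-density standard range, and the IC50 was derived.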

[5] = Cytotoxicity against human MCF7 cells assessed as cell survival at 100 uM after 72 hrs incubation by MTT assay; format: cell-based; conditions: read-out: Survival
[6] = system: MCF7; experiment: Cytotoxicity against human MCF7 cells assessed as cell viability after 72 hrs incubation by MTT assay; format: cell-based; conditions: MCF7, 72 h

Row | Structure (SMILES) | IC50 [1] | minimal effective concentration [2] | viability at 24 h, 100 µM [3] | IC50 [4] | viability at 72 h, 100 µM [5] | IC50 [6]
1 | Cn1c(=O)cc(O)c2ccccc21 | > 100 µM | > 200 µM | 70% |  |  | 
2 | Cn1c(=O)c([N+](=O)[O-])c(O)c2ccccc21 | > 100 µM | > 200 µM | 80% |  |  | 
3 | Cc1ccc(S(=O)(=O)Oc2c([N+](=O)[O-])c(=O)n(C)c3ccccc23)cc1 | 3 µM | > 200 µM | 100% | 2 µM |  | 
4 | Cc1ccc(S(=O)(=O)Oc2c(N)c(=O)n(C)c3ccccc23)cc1 | 30 µM | 12.5 µM |  |  | 24% | 
5 | COc1ccc(C(=O)Nc2c(O)c3ccccc3n(C)c2=O)cc1 | 11 µM | > 200 µM |  | > 100 µM | 81% | 
6 | Cn1c(=O)c(NC(=O)c2ccc(F)cc2)c(O)c2ccccc21 | > 100 µM | > 200 µM |  |  | 74% | 
7 | COc1cc(C(=O)Nc2c(O)c3ccccc3n(C)c2=O)cc(OC)c1OC | 3.5 µM | > 200 µM |  | > 100 µM | 100% | 
8 | COc1cc(C(=O)Nc2c(O)c3ccccc3[nH]c2=O)cc(OC)c1OC | > 100 µM | > 200 µM |  |  | 76% | 
9 | Cn1c(=O)c(NC(=O)c2ccc3c(c2)C=CC(C)(C)O3)c(O)c2ccccc21 | 53 µM | > 200 µM |  |  | 100% | 
10 | Cn1c(=O)c(NC(=O)c2ccc3c(c2)CCC(C)(C)O3)c(O)c2ccccc21 | 56 µM | > 200 µM |  |  | 98% | 
11 | CCCC(=O)Nc1c(O)c2ccccc2n(C)c1=O | 11 µM | > 200 µM |  | 3 µM | 97% | 
12 | Cn1c(=O)c(NC(=O)CCCCCCCCCCOn2nnc3ccccc32)c(O)c2ccccc21 | 34 µM | 200 µM |  |  | 72% | 
13 | Cn1c(=O)c(NC(=O)c2cc3ccccc3[nH]2)c(O)c2ccccc21 | > 100 µM | > 200 µM |  |  | 107% | 
14 | COc1ccc(C(=O)Nc2c(OS(=O)(=O)c3ccc(C)cc3)c3ccccc3n(C)c2=O)cc1 | 25 µM | > 200 µM |  |  | 82% | 
15 | Cc1ccc(S(=O)(=O)Oc2c(NC(=O)c3ccc(F)cc3)c(=O)n(C)c3ccccc23)cc1 | 49 µM | > 200 µM |  |  | 57% | 
16 | COc1cc(C(=O)Nc2c(OS(=O)(=O)c3ccc(C)cc3)c3ccccc3n(C)c2=O)cc(OC)c1OC | 41 µM | > 200 µM |  |  | 84% | 
17 | COc1cc(C(=O)Nc2c(OS(=O)(=O)c3ccc(C)cc3)c3ccccc3[nH]c2=O)cc(OC)c1OC | 18 µM | > 200 µM |  |  | 55% | 
18 | Cc1ccc(S(=O)(=O)Oc2c(NC(=O)c3ccc4c(c3)C=CC(C)(C)O4)c(=O)n(C)c3ccccc23)cc1 | 30 µM | > 200 µM |  |  | 37% | 
19 | Cc1ccc(S(=O)(=O)Oc2c(NC(=O)c3ccc4c(c3)CCC(C)(C)O4)c(=O)n(C)c3ccccc23)cc1 | 30 µM | > 200 µM |  |  | 100% | 
20 | CCCC(=O)Nc1c(OS(=O)(=O)c2ccc(C)cc2)c2ccccc2n(C)c1=O | 50 µM | > 200 µM |  |  | 55% | 
21 | Cc1ccc(S(=O)(=O)Oc2c(NC(=O)CCCCCCCCCCOn3nnc4ccccc43)c(=O)n(C)c3ccccc23)cc1 | 37 µM | > 200 µM |  |  | 69% | 
22 | Cc1ccc(S(=O)(=O)Oc2c(NC(=O)c3cc4ccccc4[nH]3)c(=O)n(C)c3ccccc23)cc1 | 42 µM | > 200 µM |  |  | 50% | 
23 | COc1cc(C(=O)Nc2c(OS(=O)(=O)c3cccs3)c3ccccc3n(C)c2=O)cc(OC)c1OC | 14 µM | > 200 µM |  |  | 77% | 
24 | COc1ccc(C(=O)Nc2cc3ccccc3n(C)c2=O)cc1 | > 100 µM | > 200 µM |  |  | 89% | 
25 | COc1ccc(C(=O)Nc2cc3cc(Br)ccc3n(C)c2=O)cc1 | > 100 µM | > 200 µM |  |  | 20% | 
26 | COc1ccc(C(=O)Nc2cc3cc(OC)ccc3n(C)c2=O)cc1 | > 100 µM | > 200 µM |  |  | 22% | 
27 | CCCCNc1cc2ccccc2n(C)c1=O | > 100 µM | > 200 µM |  |  | 10% | 7 µM
28 | O=[N+]([O-])c1c(O)nc2ccccc2c1O | > 100 µM | > 200 µM | 90% |  |  | 
29 | CCCCCCCCCCCCCCCCOP(=O)([O-])OCC[N+](C)(C)C [MILTEFOSINE] |  |  | 85% | 5 µM |  | 
30 | N=C(N)c1ccc(OCCCCCOc2ccc(C(=N)N)cc2)cc1 [PENTAMIDINE] | 2.84 µM | 5 µM | 75% |  |  | 
